Active and inactive are the calls of the source. The rule behind the calls is not given here.
Columns and labels:
[1] = test system: Liver microsomes; assay: Metabolic stability in human liver microsomes assessed as clearance; assay type: ADME, Microsome
Method in brief: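 Human liver microsomes were used at a final 0.5 mg/ml in potassium phosphate buffer pH 7.4, with compound in DMSO, pre-incubated 10 min at 37 °C. The reaction was started with NADP, G6P, G6P-DH, MgCl2 3 mM and UDPGA 1 mM. Samples were taken at 0 and 30 min, quenched in acetonitrile and analysed by LC–MS/MS. A no-cofactor control and a 7-ethoxycoumarin standard were included.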

[2] = test system: Plasmodium falciparum; assay: Antimalarial activity against chloroquine-resistant Plasmodium falciparum K1 by [3H]hypoxanthine uptake; assay type: functional, organism-based
Method in brief: (§1)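 Growth inhibition of P. falciparum was measured by [3H]-hypoxanthine incorporation. IC50 is the mean of two experiments.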

[3] = test system: Plasmodium berghei; assay: Antimalarial activity as reduced parasitaemia against Plasmodium berghei ANKA infected NMRI mice (Mus musculus) at 3 mg/kg/day subcutaneous dose over 4 days; assay type: functional; set-up: scale not given: the % may be the effect or the level left
Method in brief: (§2)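 NMRI mice, in groups of three, were infected with GFP-transfected P. berghei ANKA. Treatment started 1 day post-infection, once daily for 4 consecutive days. Compounds were formulated in 70/30 Tween 80/ethanol and diluted 10× with water. Read-outs were % parasitemia reduction on day 4 post-infection and survival versus untreated controls (n = 5). Cure meant no parasites by microscopy at day 30.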

[4] = test system: Plasmodium berghei; assay: Antimalarial activity as survival time against Plasmodium berghei ANKA infected NMRI mice (Mus musculus) at 3 mg/kg/day subcutaneous dose over 4 days; assay type: functional; method in brief: as §2
[5] = target: T1, Histidine-rich protein PFHRP-II (Plasmodium falciparum) (UniProt P05227); assay: Inhibition of beta-hematin formation as ratio to heme molar equivalent in Plasmodium falciparum; assay type: functional
T1 sequence (whole entry): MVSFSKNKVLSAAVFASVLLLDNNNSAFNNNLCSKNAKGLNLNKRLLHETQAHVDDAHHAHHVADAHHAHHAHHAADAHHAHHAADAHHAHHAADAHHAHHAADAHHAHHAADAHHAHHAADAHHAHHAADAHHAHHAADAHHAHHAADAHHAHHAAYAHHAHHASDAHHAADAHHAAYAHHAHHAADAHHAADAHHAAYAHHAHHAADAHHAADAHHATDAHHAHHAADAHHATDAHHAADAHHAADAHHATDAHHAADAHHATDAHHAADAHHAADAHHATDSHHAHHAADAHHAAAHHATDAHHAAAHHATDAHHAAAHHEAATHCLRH

[6] = test system: Plasmodium berghei; assay: Antimalarial activity as survival time in Plasmodium berghei ANKA infected NMRI mice (Mus musculus) at 100 mg/kg peroral dose after 3 days; assay type: functional; settings: route oral
Method in brief: (§3)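 GFP-transfected P. berghei ANKA-infected NMRI mice, in groups of three, got a single dose 1 day post-infection. Compounds were in 70/30 Tween 80/ethanol, diluted 10× with water. Read-outs were % parasitemia reduction on day 3 post-infection and survival time versus untreated controls (n = 5).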

[7] = test system: Plasmodium berghei; assay: Antimalarial activity as survival time against Plasmodium berghei ANKA infected NMRI mice (Mus musculus) at 10 mg/kg/day peroral dose over 4 days; assay type: functional; settings: route oral; method in brief: as §2
[8] = test system: Plasmodium falciparum; assay: Antimalarial activity against chloroquine-sensitive Plasmodium falciparum D10 by LDH assay; assay type: functional, organism-based
Method in brief: (§4)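 Parasite growth inhibition in P. falciparum culture was read as parasite lactate dehydrogenase production. IC50 is the mean of 3–4 experiments, each run in triplicate.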

[9] = test system: Plasmodium berghei; assay: Antimalarial activity as reduced parasitaemia against Plasmodium berghei ANKA infected NMRI mice (Mus musculus) at 30 mg/kg/day peroral dose over 4 days; assay type: functional; set-up: scale not given: the % may be the effect or the level left; settings: route oral; method in brief: as §2
[10] = test system: Plasmodium berghei; assay: Antimalarial activity as reduced parasitaemia against Plasmodium berghei ANKA infected NMRI mice (Mus musculus) at 30 mg/kg subcutaneous dose after 3 days; assay type: functional; set-up: scale not given: the % may be the effect or the level left; method in brief: as §3
[11] = test system: K562; assay: Cytotoxicity against human K562 cells by MTT assay; assay type: cell-based
[12] = test system: Plasmodium berghei; assay: Antimalarial activity as survival time in Plasmodium berghei ANKA infected NMRI mice (Mus musculus) at 30 mg/kg subcutaneous dose after 3 days; assay type: functional; method in brief: as §3
[13] = test system: Plasmodium berghei; assay: Antimalarial activity a survival time in Plasmodium berghei ANKA infected NMRI mice (Mus musculus) at 30 mg/kg/day peroral dose over 4 days; assay type: functional; settings: route oral; method in brief: as §2
[14] = test system: Plasmodium berghei; assay: Antimalarial activity as reduced parasitaemia against Plasmodium berghei ANKA infected NMRI mice (Mus musculus) at 10 mg/kg/day peroral dose over 4 days; assay type: functional; set-up: scale not given: the % may be the effect or the level left; settings: route oral; method in brief: as §2
[15] = test system: Plasmodium berghei; assay: Antimalarial activity as reduced parasitaemia against Plasmodium berghei ANKA infected NMRI mice (Mus musculus) at 10 mg/kg/day subcutaneous dose over 4 days; assay type: functional; set-up: scale not given: the % may be the effect or the level left; method in brief: as §2
[16] = test system: Plasmodium falciparum; assay: Antimalarial activity against chloroquine-sensitive Plasmodium falciparum NF54 by [3H]hypoxanthine uptake; assay type: functional, organism-based; method in brief: as §1
[17] = Cytotoxicity against human HMEC1 cells by MTT assay; assay type: cell-based; settings: HMEC-1
[18] = test system: Plasmodium berghei; assay: Antimalarial curative activity at day 30 against Plasmodium berghei ANKA infected NMRI mice (Mus musculus) at 30 mg/kg/day peroral dose over 4 days; assay type: functional, organism-based; method in brief: as §2
[19] = test system: Plasmodium berghei; assay: Antimalarial activity as survival time against Plasmodium berghei ANKA infected NMRI mice (Mus musculus) at 10 mg/kg/day subcutaneous dose over 4 days; assay type: functional; method in brief: as §2
[20] = test system: Plasmodium falciparum; assay: Antimalarial activity against chloroquine-resistant Plasmodium falciparum W2 by LDH assay; assay type: functional, organism-based; method in brief: as §4
[21] = test system: Plasmodium berghei; assay: Antimalarial activity as reduced parasitaemia against Plasmodium berghei ANKA infected NMRI mice (Mus musculus) at 100 mg/kg peroral dose after 3 days; assay type: functional; set-up: scale not given: the % may be the effect or the level left; settings: route oral; method in brief: as §3
[22] = Cytotoxicity against mouse WEHI clone 13 cells by MTT assay; assay type: cell-based
[23] = test system: Mus musculus; assay: Toxicity in CD1 mouse assessed as body weight variation at 50 mg/kg, ip after 13 days; assay type: organism-based; set-up: dose 50 mg/kg, route intraperitoneal; settings: in vivo, 312 h
Method in brief: (§5)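 Intraperitoneal dosing was given to groups of 4 mice alongside an untreated control group. Surviving mice were counted and signs noted. Mean body weight was recorded initially and after 5 and 13 days, expressed as % variation.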

[24] = test system: Mus musculus; assay: Toxicity in CD1 mouse assessed as survival at 100 mg/kg, ip; assay type: organism-based; set-up: dose 100 mg/kg, route intraperitoneal; settings: in vivo; method in brief: as §5
[25] = test system: Mus musculus; assay: Toxicity in CD1 mouse assessed as survival at 50 mg/kg, ip; assay type: organism-based; set-up: dose 50 mg/kg, route intraperitoneal; settings: in vivo; method in brief: as §5
[26] = test system: Mus musculus; assay: Toxicity in CD1 mouse assessed as body weight variation at 150 mg/kg, ip after 13 days; assay type: organism-based; set-up: dose 150 mg/kg, route intraperitoneal; settings: in vivo, 312 h; method in brief: as §5
[27] = test system: Mus musculus; assay: Toxicity in CD1 mouse assessed as body weight variation at 100 mg/kg, ip after 13 days; assay type: organism-based; set-up: dose 100 mg/kg, route intraperitoneal; settings: in vivo, 312 h; method in brief: as §5
[28] = test system: Mus musculus; assay: Toxicity in CD1 mouse assessed as body weight variation at 150 mg/kg, ip after 5 days; assay type: organism-based; set-up: dose 150 mg/kg, route intraperitoneal; settings: in vivo, 120 h; method in brief: as §5
[29] = test system: Mus musculus; assay: Toxicity in CD1 mouse assessed as body weight variation at 100 mg/kg, ip after 5 days; assay type: organism-based; set-up: dose 100 mg/kg, route intraperitoneal; settings: in vivo, 120 h; method in brief: as §5
[30] = test system: Mus musculus; assay: Toxicity in CD1 mouse assessed as body weight variation at 50 mg/kg, ip after 5 days; assay type: organism-based; set-up: dose 50 mg/kg, route intraperitoneal; settings: in vivo, 120 h; method in brief: as §5

Row | SMILES | CL [1] | IC50 [2] | Activity [3] | Activity [4] | Activity [5] | Activity [6] | Activity [7] | IC50 [8] | Activity [9] | Activity [10] | IC50 [11] | Activity [12] | Activity [13] | Activity [14] | Activity [15] | IC50 [16] | IC50 [17] | Activity [19] | Activity [21] | IC50 [22] | other results
1 | CCOc1ccc2ccc(=O)oc2c1 [ETHOXYCOUMARIN] | 7 mL/min/g | – | – | – | – | – | – | – | – | – | – | – | – | – | – | – | – | – | – | – | –
2 | Clc1ccc2c(NCCC34CCCN3CCC4)ccnc2c1 | – | 19.6 nM | 94% | 9.3 days | 1.66 | 12.3 days | 14.7 days | 5.5 nM | >99.9% | 99.1% | 17600 nM | 8.7 days | 30 days | >99.9% | >99.9% | 6.33 nM | > 60000 nM | 15.3 days | 98% | 61400 nM | Activity [18]: Active; IC50 [20]: 54.7 nM
3 | CCN(CC)CCCC(C)Nc1ccnc2cc(Cl)ccc12.O=P(O)(O)O.O=P(O)(O)O (stereo not drawn) [CHLOROQUINE PHOSPHATE] | – | – | 99.8% | 9.3 days | 1.69 | 14.7 days | 22.3 days | – | >99.9% | 99.2% | 31800 nM | 9.7 days | 30 days | 99.9% | >99.9% | – | > 40000 nM | 15.7 days | 99.2% | > 40000 nM | Activity [18]: Active
4 | Clc1ccc2c(NCC34CCCN3CCC4)ccnc2c1 | 1.5 mL/min/g | 10.6 nM | 96% | 7.3 days | 1.06 | 13.7 days | 25.7 days | 30.6 nM | >99.9% | 99.7% | 18100 nM | 10.3 days | 25 days | >99.9% | >99.9% | 10.9 nM | > 60000 nM | 29.3 days | 99.5% | 24700 nM | Activity [23]: 20.8%; Activity [24]: Non-toxic; Activity [25]: Non-toxic; Activity [26]: 22.9%; Activity [27]: 22.2%; Activity [28]: 12.9%; IC50 [20]: 28.9 nM; Activity [29]: 10.1%; Activity [30]: 8.3%
